In ChEMBL document CHEMBL2016446, “Trivalent ultrashort lipopeptides are potent pH dependent antifungal agents” (J Med Chem, 2012) one finds survival data, which are given here for one molecule.

The subject of the test is Aspergillus fumigatus. Put plainly: Antifungal activity against Aspergillus fumigatus Af293 infected in immunocompromized ICR mouse assessed as survival rate at 4.5 mg/kg, at pH 5.5 it administered on day 1, 4, 7 and 11 monitored for 28 days relative to control. The class given is functional. The settings on record: route endotracheal. The essentials: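 Six-week-old female ICR mice immunocompromised with cortisone acetate (150 mg/kg in PBS/0.1% Tween 80, s.c.) 4 days before treatment, on day of first treatment, and 2 and 4 days after. A. fumigatus lung infection on day 1. Lipopeptide given i.t. at 4.5 mg/kg (50 μL, pH 5.5) on days 1, 4, 7 and 11. Controls: saline, amphotericin B 1 mg/kg i.p. Survival followed 28 days; n = 9–10.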

On to `CCCCCCCCCCCCCC(=O)N[C@@H](Cc1c[nH]cn1)C(=O)N[C@@H](Cc1c[nH]cn1)C(=O)N1CCCN(C(=O)[C@H](Cc2c[nH]cn2)NC(=O)[C@H](Cc2c[nH]cn2)NC(=O)CCCCCCCCCCCCC)Cc2cc(cc(C(N)=O)c2)CN(C(=O)[C@H](Cc2c[nH]cn2)NC(=O)[C@H](Cc2c[nH]cn2)NC(=O)CCCCCCCCCCCCC)CCC1`, for which the survival at 4.5 mg/kg was 55%.
